Blank lines part the entries; values can stand above or below the compound they belong to. Active and inactive are the calls of the source. The calls are words filed in the database; no cut-off is given here.
Key:
[1] = Cytotoxicity against human U87 cells assessed as cell viability after 72 hrs by MTT assay; assay type: functional, cell-based, U-87MG ATCC; conditions: U-87 MG
[2] = Cytotoxicity against human U373 cells assessed as cell viability after 72 hrs by MTT assay; assay type: functional, cell-based, U-373MG ATCC; conditions: U373 MG
MDA-MB-231 [3] = assay: Cytotoxicity against human MDA-MB-231 cells assessed as cell viability after 72 hrs by MTT assay; assay type: functional, cell-based; conditions: MDA-MB-231, 72 h
PANC-1 = assay: Cytotoxicity against human PANC1 cells assessed as cell viability after 72 hrs by MTT assay; assay type: functional, cell-based; conditions: PANC-1, 72 h
SK-BR-3 = assay: Cytotoxicity against human SKBR3 cells assessed as cell viability after 72 hrs by MTT assay; assay type: functional, cell-based; conditions: SK-BR-3, 72 h
U2OS = assay: Cytotoxicity against human U2OS cells assessed as cell viability by MTT assay; assay type: functional, cell-based
In short: (§1)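 RD2, RH30 and U2OS sarcoma cells were seeded at 3000 cells/well and incubated 24 h at 37 °C. Compounds were then added in triplicate at 0.1–10 or 0.1–20 μM in the presence of 10% FBS, from 20 mM DMSO stocks. IC50 was obtained by curve fitting.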

[4] = Cytotoxicity against human Rh30 cells assessed as cell viability by MTT assay; assay type: functional, cell-based; conditions: SJRH30; in short: as §1
[5] = Cytotoxicity against human RD2 cells assessed as cell viability by MTT assay; assay type: functional, cell-based; in short: as §1
SJRH30 [6] = assay: Effect on total STAT3 expression in human Rh30 cells at 0.5 to 2.5 uM after 16 hrs by Western blot analysis; assay type: functional, cell-based
In short: (§2)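 RH30 cells at 60–80% confluence in 10% FBS were treated with compound or DMSO for 16 h. Whole-cell extracts were made in cold RIPA buffer with protease and phosphatase inhibitor cocktails. Extracts were run on SDS-PAGE and transferred to PVDF. Blots were probed for P-STAT3 (Tyr705) and total STAT3 with primary antibody 1:1,000 and HRP secondary 1:10000, then detected by ECL.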

[7] = target: Signal transducer and activator of transcription 3 (Homo sapiens) (UniProt P40763); assay: Inhibition of IL6-induced STAT3 Y705 phosphorylation in human MCF7 cells at 0.5 to 2.5 uM incubated for 5 hrs prior to IL6 induction measured after 30 mins by Western blot analysis; assay type: cell-based
In short: (§3)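 MCF-7 cells, which lack persistent P-STAT3, were allowed to adhere overnight and then serum-starved overnight. They were left untreated or pretreated with compound or DMSO for 5 h, then stimulated with IL-6 at 25 ng/mL. Cells were harvested 30 min later and probed for P-STAT3 (Tyr705) and STAT3 by Western blot using RIPA lysates and ECL.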

[8] = target: Signal transducer and activator of transcription 3 (Homo sapiens) (UniProt P40763); assay: Inhibition of constitutive STAT3 Y705 phosphorylation in human Rh30 cells after 16 hrs by Western blot analysis; assay type: cell-based; in short: as §2
[9] = target: Signal transducer and activator of transcription 3 (Homo sapiens) (UniProt P40763); assay: Inhibition of constitutive STAT3 Y705 phosphorylation in human EW8 cells after 8 hrs by Western blot analysis; assay type: cell-based
In short: (§4)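 EW8 Ewing's sarcoma cells were treated with 0.5–1 μM compound or DMSO for 8 h, in 10% FBS at 60–80% confluence. Whole-cell RIPA lysates were analyzed by SDS-PAGE and PVDF Western blot, with primary antibody 1:1,000, HRP secondary 1:10000 and ECL detection. Blots were probed for P-STAT3, total STAT3, phosphorylated ERK1/2 and cleaved caspase 3.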

MDA-MB-231 [10] = assay: Antitumor activity against human MDA-MB-231 cells xenografted in Harlan athymic nude mouse assessed as tumor growth inhibition at 5 mg/kg, ip measured for 21 days; assay type: functional, organism-based; set-up: dose 5 mg/kg
In short: (§5)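 Female athymic nude mice, 6 weeks old, received 5 × 10^6 MDA-MB-231 cells subcutaneously in the flank. After tumors developed, they were split into two groups of eight tumors each: DMSO vehicle control, or 5 mg/kg IP. The drug was formulated in Cremaphor, DMSO and 5% dextrose. Tumor L and W were measured by caliper every other day. Volume = 0.5236 × L × W2. Treatment lasted 21 days.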

[11] = target: Signal transducer and activator of transcription 3 (Homo sapiens) (UniProt P40763); assay: Inhibition of IL6-induced STAT3 Y705 phosphorylation in human MCF7 cells at 0.25 to 1 uM incubated for 5 hrs prior to IL6 induction measured after 30 mins by Western blot analysis; assay type: cell-based; in short: as §3
[12] = target: Mitogen-activated protein kinase; ERK1/ERK2 (Homo sapiens) (UniProt P27361+P28482); assay: Inhibition of ERK1/2 phosphorylation in human EW8 cells at 0.5 to 1 uM after 8 hrs by Western blot analysis; assay type: cell-based; in short: as §4
SJRH30 [13] = assay: Effect on total STAT3 expression in human Rh30 cells at 0.25 to 1 uM after 16 hrs by Western blot analysis; assay type: functional, cell-based; in short: as §2
EW8 = assay: Effect on total STAT3 expression in human EW8 cells at 0.5 to 1 uM after 8 hrs by Western blot analysis; assay type: functional, cell-based; in short: as §4
MDA-MB-231 [14] = assay: Antitumor activity against human MDA-MB-231 cells xenografted in Harlan athymic nude mouse assessed as decrease in tumor size at 5 mg/kg, ip measured for 21 days; assay type: functional, organism-based; set-up: dose 5 mg/kg; in short: as §5
[15] = target: Signal transducer and activator of transcription 3 (Homo sapiens) (UniProt P40763); assay: Inhibition of IL6-induced STAT3 Y705 phosphorylation in human DAOY cells at 1 to 5 uM incubated for 2 hrs prior to IL6 induction measured after 30 mins by Western blot analysis; assay type: cell-based
In short: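 DAOY medulloblastoma cells were allowed to adhere, then serum-starved overnight. They were left untreated or pretreated with 1–5 μM compound or DMSO for 2 h, then stimulated with IL-6. Cells were harvested 30 min after stimulation. P-STAT3 (Tyr705) and STAT3 were detected by Western blot from RIPA lysates, with ECL detection.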

[16] = target: T1, Signal transducer and activator of transcription 1-alpha/beta (Homo sapiens) (UniProt P42224); assay: Inhibition of IFN-gamma-induced STAT1 Y701 phosphorylation in human DAOY cells at 1 to 5 uM incubated for 2 hrs prior to IFN-gamma induction measured after 30 mins by Western blot analysis; assay type: cell-based
T1 sequence (whole entry): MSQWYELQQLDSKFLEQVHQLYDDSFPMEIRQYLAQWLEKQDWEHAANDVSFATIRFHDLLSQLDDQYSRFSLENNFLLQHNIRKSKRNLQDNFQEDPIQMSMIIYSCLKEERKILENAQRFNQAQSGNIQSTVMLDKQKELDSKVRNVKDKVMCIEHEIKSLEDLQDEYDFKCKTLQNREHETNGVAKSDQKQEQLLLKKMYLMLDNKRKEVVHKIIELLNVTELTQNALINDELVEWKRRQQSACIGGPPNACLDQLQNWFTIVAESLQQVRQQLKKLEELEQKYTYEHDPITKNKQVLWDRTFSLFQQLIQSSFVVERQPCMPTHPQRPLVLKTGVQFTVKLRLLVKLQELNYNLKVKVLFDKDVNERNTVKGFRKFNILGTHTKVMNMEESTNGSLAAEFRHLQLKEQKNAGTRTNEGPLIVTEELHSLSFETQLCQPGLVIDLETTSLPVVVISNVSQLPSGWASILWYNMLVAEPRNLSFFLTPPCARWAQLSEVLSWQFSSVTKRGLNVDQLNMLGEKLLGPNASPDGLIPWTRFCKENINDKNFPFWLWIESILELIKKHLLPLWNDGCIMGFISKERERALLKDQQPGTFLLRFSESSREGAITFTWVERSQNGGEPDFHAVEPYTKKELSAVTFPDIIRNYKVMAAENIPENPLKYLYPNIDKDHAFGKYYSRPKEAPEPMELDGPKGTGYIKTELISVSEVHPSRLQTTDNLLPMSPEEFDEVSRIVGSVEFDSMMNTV
In short: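 DAOY cells were serum-starved overnight and left untreated or treated with 1–5 μM compound or DMSO for 2 h. They were then stimulated with IFN-γ at 50 ng/mL and harvested 30 min later. STAT1 phosphorylation was analyzed by Western blot from RIPA lysates, with ECL detection.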

[17] = target: Signal transducer and activator of transcription 3 (Homo sapiens) (UniProt P40763); assay: Inhibition of constitutive STAT3 Y705 phosphorylation in human EW8 cells assessed as appearance of cleaved caspase 3 at 0.5 to 1 uM after 8 hrs by Western blot analysis; assay type: cell-based; in short: as §4

Signal transducer and activator of transcription 3 (Homo sapiens), sequence (P40763 whole entry): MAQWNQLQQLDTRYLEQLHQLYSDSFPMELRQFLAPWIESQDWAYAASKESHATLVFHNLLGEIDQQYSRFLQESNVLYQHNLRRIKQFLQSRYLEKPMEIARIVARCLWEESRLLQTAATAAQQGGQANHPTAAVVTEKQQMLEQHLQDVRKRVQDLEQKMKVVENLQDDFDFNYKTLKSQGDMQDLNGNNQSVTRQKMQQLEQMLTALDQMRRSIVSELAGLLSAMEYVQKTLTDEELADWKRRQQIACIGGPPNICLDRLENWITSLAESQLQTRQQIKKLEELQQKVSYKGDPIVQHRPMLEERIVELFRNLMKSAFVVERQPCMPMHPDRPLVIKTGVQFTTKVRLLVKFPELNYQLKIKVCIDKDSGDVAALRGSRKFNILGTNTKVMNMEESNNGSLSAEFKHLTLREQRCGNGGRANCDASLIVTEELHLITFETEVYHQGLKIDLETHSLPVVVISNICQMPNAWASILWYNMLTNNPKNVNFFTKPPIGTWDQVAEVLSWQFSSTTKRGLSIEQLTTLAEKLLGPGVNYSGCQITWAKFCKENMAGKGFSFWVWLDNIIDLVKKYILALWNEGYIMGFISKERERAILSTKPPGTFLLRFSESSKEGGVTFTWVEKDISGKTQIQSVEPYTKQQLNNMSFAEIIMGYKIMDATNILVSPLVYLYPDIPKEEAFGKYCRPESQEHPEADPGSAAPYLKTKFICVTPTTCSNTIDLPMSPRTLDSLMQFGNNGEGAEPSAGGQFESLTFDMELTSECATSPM
Mitogen-activated protein kinase; ERK1/ERK2 (Homo sapiens), sequence (P27361 whole entry, looked up): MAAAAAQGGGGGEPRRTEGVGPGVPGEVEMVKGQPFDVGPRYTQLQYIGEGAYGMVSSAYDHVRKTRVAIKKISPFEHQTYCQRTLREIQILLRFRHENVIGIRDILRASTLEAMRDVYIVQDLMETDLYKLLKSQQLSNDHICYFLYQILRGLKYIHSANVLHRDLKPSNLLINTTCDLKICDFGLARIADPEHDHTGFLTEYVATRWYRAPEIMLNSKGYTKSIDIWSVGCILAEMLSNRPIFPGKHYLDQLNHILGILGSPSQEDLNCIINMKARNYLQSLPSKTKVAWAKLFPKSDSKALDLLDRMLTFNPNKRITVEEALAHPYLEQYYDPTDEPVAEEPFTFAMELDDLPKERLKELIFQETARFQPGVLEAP
Mitogen-activated protein kinase; ERK1/ERK2 (Homo sapiens), sequence (P28482 whole entry, looked up): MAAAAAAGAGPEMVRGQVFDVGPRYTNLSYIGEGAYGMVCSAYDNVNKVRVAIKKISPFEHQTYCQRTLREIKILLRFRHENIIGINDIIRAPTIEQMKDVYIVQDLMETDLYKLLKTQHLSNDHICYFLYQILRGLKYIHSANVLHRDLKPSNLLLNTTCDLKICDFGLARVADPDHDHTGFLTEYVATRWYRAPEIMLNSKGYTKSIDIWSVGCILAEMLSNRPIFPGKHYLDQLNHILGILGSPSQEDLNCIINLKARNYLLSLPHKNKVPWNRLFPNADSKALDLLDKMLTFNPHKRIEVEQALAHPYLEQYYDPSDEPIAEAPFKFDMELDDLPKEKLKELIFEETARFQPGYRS

SMILES: NS(=O)(=O)c1cccc2c1C(=O)c1cccc(O)c1C2=O
- IC50 [1]: 0.16 µM
- IC50 [2]: 0.16 µM
- IC50 (MDA-MB-231 [3]): 0.16 µM
- IC50 (PANC-1): 0.16 µM
- IC50 (SK-BR-3): 0.16 µM

SMILES: O=C1C(Nc2ccc3ccccc3c2)=CC2=NS(=O)(=O)c3cccc1c32
- IC50 (U2OS): 2.5 µM

SMILES: O=C1C(Nc2ccccc2)=CC2=NS(=O)(=O)c3cccc1c32
- IC50 (U2OS): 5 µM

SMILES: NS(=O)(=O)c1cccc2c1C(=O)C=C(Nc1ccccc1)C2=O
- IC50 (U2OS): > 5 µM

- inhibition [7]: Active
- inhibition [8]: Dose-dependent effect
SMILES: O=C1C(Nc2ccc([N+](=O)[O-])cc2Cl)=CC2=NS(=O)(=O)c3cccc1c32
- IC50 (U2OS): 1.39 µM
- IC50 [4]: 1.14 µM
- IC50 [5]: 2.56 µM
- Activity (SJRH30 [6]): inactive

- inhibition [9]: Dose-dependent effect
- inhibition [11]: Active
- inhibition [12]: inactive
- inhibition [15]: Active
- inhibition [16]: inactive
- inhibition [17]: Active
- inhibition [8]: Dose-dependent effect
SMILES: NS(=O)(=O)c1cccc2c1C(=O)C=C(Nc1cccnc1)C2=O
- IC50 (U2OS): 0.5 µM
- TGI (MDA-MB-231 [10]): Active
- IC50 [4]: 0.55 µM
- IC50 [5]: 1.39 µM
- Activity (SJRH30 [13]): inactive
- Activity (EW8): inactive
- Activity (MDA-MB-231 [14]): Active

Source: ChEMBL document CHEMBL2380221, “Discovery of novel STAT3 small molecule inhibitors via in silico site-directed fragment-based drug design” (J Med Chem, 2013)
